Measured values collected from several papers.
Target: Ephrin type-A receptor 3 (EPHA3, Homo sapiens, UniProt P29320)
Sequence (P29320 1-983, as in one of the studies): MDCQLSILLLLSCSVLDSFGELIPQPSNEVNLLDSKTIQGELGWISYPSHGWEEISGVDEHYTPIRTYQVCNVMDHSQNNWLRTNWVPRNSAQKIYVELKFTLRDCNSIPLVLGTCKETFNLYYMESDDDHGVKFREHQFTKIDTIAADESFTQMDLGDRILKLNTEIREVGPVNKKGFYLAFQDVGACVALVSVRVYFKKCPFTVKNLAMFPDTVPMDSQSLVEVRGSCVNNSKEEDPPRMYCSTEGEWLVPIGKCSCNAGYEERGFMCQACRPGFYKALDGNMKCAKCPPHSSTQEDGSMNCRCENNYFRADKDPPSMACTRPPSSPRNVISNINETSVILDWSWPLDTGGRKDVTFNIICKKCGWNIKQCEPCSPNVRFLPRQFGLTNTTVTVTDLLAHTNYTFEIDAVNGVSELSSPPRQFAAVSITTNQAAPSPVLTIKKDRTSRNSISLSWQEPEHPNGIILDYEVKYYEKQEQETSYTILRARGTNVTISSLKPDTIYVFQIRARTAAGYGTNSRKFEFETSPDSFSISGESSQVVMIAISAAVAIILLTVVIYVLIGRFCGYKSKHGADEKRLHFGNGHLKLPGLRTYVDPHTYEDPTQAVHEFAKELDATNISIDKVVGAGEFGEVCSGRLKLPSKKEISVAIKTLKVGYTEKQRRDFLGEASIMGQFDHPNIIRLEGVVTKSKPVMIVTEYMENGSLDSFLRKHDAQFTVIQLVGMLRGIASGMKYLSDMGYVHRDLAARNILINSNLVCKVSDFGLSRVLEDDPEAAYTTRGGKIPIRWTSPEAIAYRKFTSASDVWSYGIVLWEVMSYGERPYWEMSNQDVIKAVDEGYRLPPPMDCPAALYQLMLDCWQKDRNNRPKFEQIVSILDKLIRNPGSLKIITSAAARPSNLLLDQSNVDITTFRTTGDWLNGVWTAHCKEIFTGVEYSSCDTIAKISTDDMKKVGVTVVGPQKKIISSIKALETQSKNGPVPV

Compound	observed	mode	method	concentration	endpoint	value
CS(=O)(=O)CCNCc1ccc(-c2ccc3ncnc(Nc4ccc(OCc5cccc(F)c5)c(Cl)c4)c3c2)o1	cell-free assay	–	–	0.5 µM	remaining signal	98.2%
Cc1cc(NC(=O)c2cccc3cc(-c4cccc5[nH]nc(N)c45)ccc23)ccc1F	enzyme activity	inhibitor	–	0.1 µM	activity vs control	103%
C#Cc1cccc(Nc2ncnc3cc(OCCOC)c(OCCOC)cc23)c1	cell-free assay	–	–	0.5 µM	remaining signal	93.2%
Cc1noc([C@H]2C[C@@H](c3ccc(C(F)(F)F)cc3)CN(C(=O)N3CCS(=O)(=O)C3)C2)n1	cell-free assay	–	competition with immobilised ligand	1 µM	remaining binding	100%
CNC(=O)c1cc(Oc2ccc(NC(=O)Nc3ccc(Cl)c(C(F)(F)F)c3)cc2)ccn1	enzyme activity	inhibitor	–	10 µM	inhibition	95%
Cc1ccc(C(=O)Nc2ccc(CN3CCN(C)CC3)c(C(F)(F)F)c2)cc1C#Cc1cnc2cccnn12	cell-free assay	–	–	23.5 nM	remaining signal	7.3%
Nc1ncnc2occ(-c3ccc(NC(=O)Nc4cc(C(F)(F)F)ccc4F)cc3)c12	cell-free assay	–	–	20 µM	remaining signal	16%
CCN(CC)c1ccc(C2=NNC(=O)CC2C)cc1[N+](=O)[O-] (centres unmarked)	enzyme activity	inhibitor	–	10 µM	remaining activity	100%
CCCOc1ccc(OC)c(F)c1C(=O)c1ccc(C(=O)N[C@@H]2CNC[C@H]2NC(=O)c2ccc3[nH]ncc3c2)cc1	enzyme activity	inhibitor	–	10 µM	remaining activity	61%
Cc1cnc(NC2CCOCC2)nc1-n1cnc(C(=O)NC(CN)c2cc(F)cc(Cl)c2)c1 (centres unmarked)	enzyme activity	inhibitor	radiometric	1 µM	remaining activity	123%
COc1cc(Cl)c(C(=O)N[C@@H](CN[C@H]2CC[C@@H](N)CC2)Cc2ccc(C#N)cc2)cc1-c1ccc(CN[C@H](C)c2ccc(C)cc2)o1	enzyme activity	inhibitor	–	1 µM	remaining activity	69%
O=C(O)[C@@H]1[C@@H](Cn2nnc3ccccc3c2=O)CC[C@H]1C(=O)c1ccc(OCCC2CCOCC2)cc1	cell-free assay	–	competition with immobilised ligand	1 µM	remaining binding	100%
CN(C)C1CCN(CC#Cc2nn(C3CCCC3)c3nc(NCc4ccccc4)ncc23)C1 (centres unmarked)	enzyme activity	inhibitor	FRET	1 µM	inhibition	-9%
O=C(NC[C@@H]1[C@H]2CN(C(=O)OCc3cc(C(F)(F)F)cc(C(F)(F)F)c3)C[C@@H]12)c1ccc2[nH]nnc2c1	cell-free assay	–	competition with immobilised ligand	1 µM	remaining binding	100%
Cc1ccc(Nc2nccc(N(C)c3ccc4c(C)n(C)nc4c3)n2)cc1S(N)(=O)=O	enzyme activity	inhibitor	–	10 µM	inhibition	30%
CCOC(=O)c1cc2cc(-c3cc(C(=O)NCc4ccc(C(=O)O)cc4)nn3C)ccc2[nH]1	cell-free assay	–	competition with immobilised ligand	0.1 µM	remaining binding	100%
COc1cc2ncnc(Nc3ccc(F)c(Cl)c3)c2cc1OCCCN1CCOCC1	cell-free assay	–	–	0.5 µM	remaining signal	94.4%
CCc1ccccc1C(=O)Nc1n[nH]c2c(C)c(F)c(C3C(C#N)=C(C)N(C)C(C)=C3C#N)cc12	cell-free assay	–	competition with immobilised ligand	1 µM	remaining binding	100%
CC(C)(C)c1nc2c(s1)c1nc(N)ncc1c1ccc(NS(=O)(=O)c3c(F)cccc3F)c(F)c12	enzyme activity	inhibitor	radiometric	1 µM	remaining activity	92%
CCOCCn1cc(C(=O)Nc2ccc(-n3nc(-c4cccnc4)cc3C(F)(F)F)cn2)ccc1=O	cell-free assay	–	competition with immobilised ligand	1 µM	remaining binding	99%
O=C1NC(=O)c2cc(Nc3ccc(F)cc3)c(Nc3ccc(F)cc3)cc21	cell-free assay	–	–	0.5 µM	remaining signal	96.6%
COc1cccc(CNC(=O)c2nc3scc(COCc4ccc(C(=O)O)cc4)c3c(=O)[nH]2)c1	cell-free assay	–	competition with immobilised ligand	1 µM	remaining binding	91.3%
CC/C(=N\NC(=O)NCc1cccc(O)c1)c1ccc(O)c(C)c1O	enzyme activity	inhibitor	–	0.1 µM	inhibition	0.6%
